TRPC4 inh: blocks the mouse TRPC4 cation channel; HEK293 TRPC4beta/mu-opioid, DAMGO-evoked Fluo4 calcium flux; hits give low values; B-score at 10 µM; hit rate 0.39% among 300,000;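 active = B-score over 3 SD under the library average, no early fluorescence shift, positive overall ratio signal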
Target sequence (Q9QUQ5 whole entry, looked up): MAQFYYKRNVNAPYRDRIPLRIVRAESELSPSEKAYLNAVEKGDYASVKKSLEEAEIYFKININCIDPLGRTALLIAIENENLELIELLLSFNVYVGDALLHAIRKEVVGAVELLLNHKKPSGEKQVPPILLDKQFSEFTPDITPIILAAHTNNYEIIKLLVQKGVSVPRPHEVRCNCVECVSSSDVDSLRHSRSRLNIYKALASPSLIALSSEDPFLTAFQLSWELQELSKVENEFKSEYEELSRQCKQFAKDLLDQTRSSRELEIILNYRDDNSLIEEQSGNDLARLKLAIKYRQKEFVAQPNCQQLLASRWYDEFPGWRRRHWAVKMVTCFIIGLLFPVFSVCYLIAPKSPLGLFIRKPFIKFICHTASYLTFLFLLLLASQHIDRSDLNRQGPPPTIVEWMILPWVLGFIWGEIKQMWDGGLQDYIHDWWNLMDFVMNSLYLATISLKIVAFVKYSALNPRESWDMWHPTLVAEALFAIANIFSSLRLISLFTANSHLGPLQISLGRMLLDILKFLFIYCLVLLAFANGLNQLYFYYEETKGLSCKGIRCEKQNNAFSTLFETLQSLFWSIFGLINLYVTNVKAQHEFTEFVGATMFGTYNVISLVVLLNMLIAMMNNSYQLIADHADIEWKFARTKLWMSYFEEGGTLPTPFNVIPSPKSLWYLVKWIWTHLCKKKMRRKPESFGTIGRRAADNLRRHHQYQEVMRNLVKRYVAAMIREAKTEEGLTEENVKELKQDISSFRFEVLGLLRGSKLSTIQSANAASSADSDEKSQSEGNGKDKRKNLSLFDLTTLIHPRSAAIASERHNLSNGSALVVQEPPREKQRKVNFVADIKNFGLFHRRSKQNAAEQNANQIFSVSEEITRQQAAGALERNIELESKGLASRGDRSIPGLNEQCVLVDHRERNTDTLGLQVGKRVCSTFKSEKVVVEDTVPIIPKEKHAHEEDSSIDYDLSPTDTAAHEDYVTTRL
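Assay system: Stable TRPC4beta/mu-opioid receptor HEK293 cells | Reagent: DAMGO in two steps, submaximal then maximal | Compound dosing: Single concentration per test compound | Signal: Fluo4 Ca2+ flux fluorescence | Evaluation: Per-well B score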
TRPC4 potent: TRPC4 (mouse) allosteric potentiation. B-score at 10 µM. Q9QUQ5. HEK293 TRPC4beta/mu-opioid, DAMGO EC20, Fluo-4 Ca2+ flux; hits give high values. AID 2227. hit rate 0.42% among 310,000;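 active = B-score of calcium response area above 5 SD of library B-scores, with initial fluorescence ratio within 5 SD of library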
TRPC4 act: opens the mouse TRPC4 cation channel; Q9QUQ5; HEK293 TRPC4beta/mu-opioid, Fluo4 calcium fluorescence; hits give high values; B-score at 10 µM; hit rate 0.49% among 310,000; AID 2237;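 active = B-score above 5 SD of library B-scores, and initial fluorescence ratio not above library mean plus 5 SD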;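 also: positive B-score marks a calcium rise read as TRPC4 activation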
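Incubation: 45 min room-temperature Fluo4 loading, 110 s read / System: HEK293 cells stably co-expressing mouse TRPC4beta and mu-opioid receptor / Signal: Fluo4 fluorescence, kinetic / Control set: buffer (low) and maximal DAMGO (high) / Measure: integrated baseline-normalised fluorescence ratio, converted to per-well B score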
TRPC6 inhibitor: blocks the mouse TRPC6 cation channel; hit rate 1.1% among 310,000; Q61143; B-score at 10 µM; HEK293-TRPC6, membrane potential dye, ACh-evoked depolarization; hits give low values;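 active = B-score under library mean minus 3 SD, initial fluorescence not abnormally high, positive integrated signal ratio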;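 also: B-score derived from integrated fluorescence ratio over the kinetic read; more negative B-score means stronger inhibition of depolarization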
TRPC6 act: mouse TRPC6 channel activation; Q61143; HEK293-TRPC6 membrane potential dye fluorescence; hits give high values; B-score at 10 µM; hit rate 0.13% among 310,000;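 active = B-score of the integrated fluorescence ratio above library mean plus 3 SD, and starting fluorescence ratio within library mean plus 5 SD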;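 also: higher score means more depolarization so channel activation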
HEK293 MPD ctr: checks TRPC6 modulator effects in parental HEK293 cells; shares compounds with TRPC6 inhibitor; membrane potential dye fluorescence; membrane potential signal change, % at 10 µM; hit rate 51% among 2,400; AID 488924;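 active = membrane potential signal moves up or down beyond 5 SD from buffer-only wells, on both duplicate plates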
HEK293 MPD ctr 2: second counter-screen for TRPC6 modulators: effect in parental HEK293 cells; membrane potential dye fluorescence; after compound, maximal acetylcholine stimulation; inhibition, % at 10 µM; shares compounds with TRPC6 inhibitor; hit rate 14% among 2,400;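 active = membrane potential signal drops by more than 5 SD from the mean control signal, in both duplicate plates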
TRPC4/MOR mod: mouse TRPC4 off-target activity of TRPC6 modulators; HEK293 TRPC4/mu-opioid, membrane potential fluorescence; hit rate 69% among 2,400; shares compounds with TRPC6 inhibitor; percent change from control (negative = decrease, positive = increase), % at 10 µM;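 active = membrane potential signal moved up or down beyond 5 SD of buffer control wells, in both duplicate plates, actives on both sides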
TRPC4 ctr inh 2: second check of whether TRPC6 modulators also affect mouse TRPC4; inhibition, % at 10 µM; hit rate 55% among 2,400; HEK293 TRPC4/mu-opioid, membrane potential dye fluorescence; stimulated with maximal-effect DAMGO; shares compounds with TRPC6 inhibitor;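 active = drop in membrane potential signal beyond 5 SD of the control wells in both duplicate plates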;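 also: TRPC4 counter screen for TRPC6 hits run under conditions tuned for TRPC6 not TRPC4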
TRPC6 inh conf: confirmation of mouse TRPC6 inhibitors | shares compounds with TRPC6 inhibitor | HEK293-TRPC6, membrane potential dye, ACh-evoked depolarization | inhibition, % at 10 µM | hit rate 43% among 3,300;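 active = fluorescence ratio falls more than 5 SD below the full-stimulation control mean, in both duplicate runs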;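 also: integrated fluorescence ratio of peak minus minimum over baseline after agonist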
TRPC6 act confirm: confirmation of mouse TRPC6 activators; shares compounds with TRPC6 inhibitor; HEK293-TRPC6 membrane potential dye fluorescence, FDSS; activation, % at 10 µM; hit rate 11% among 2,800;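 active = ratio signal rise beyond 5 SD above unstimulated control wells' mean, seen in both duplicate runs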
Large screens that a line does not name were inactive (follow-up assays come after a bar, where shown). Compounds with a hit are over-represented: about 2.3% of the library has one in this group of screens.

CCNc1nc(CSc2ccccc2)nc2sc(C)c(C)c12	none
CN(C)CCNc1ncnc2c1cnn2-c1ccc(Cl)cc1	TRPC6 inhibitor -5.2 | HEK293 MPD ctr inactive | HEK293 MPD ctr 2 inactive | TRPC4/MOR mod inactive | TRPC4 ctr inh 2 31.0% | TRPC6 inh conf 45.5% | TRPC6 act confirm inactive
O=C(O)C1CC(c2ccccc2)=Nc2ccccc2S1 (stereo unspecified)	TRPC6 inhibitor -5.3 | HEK293 MPD ctr 136% | HEK293 MPD ctr 2 inactive | TRPC4/MOR mod 28% | TRPC4 ctr inh 2 inactive | TRPC6 inh conf inactive
CC(=O)N(CCCNC(=O)c1ccccc1)C(=O)c1ccccc1	none
Cc1cc(NCCCN(C)C)n2nc(-c3cccs3)cc2n1	TRPC4 potent 12, TRPC6 inhibitor -8.23 | HEK293 MPD ctr -349.0% | HEK293 MPD ctr 2 81.5% | TRPC4/MOR mod -58.5% | TRPC4 ctr inh 2 57.5% | TRPC6 inh conf 69.0% | TRPC6 act confirm inactive
COc1cc(/C=C2/CCCC(C(=O)C(F)(F)F)=C2O)ccc1O	none
COc1ccc(/C=N/n2c(-c3n[nH]c4c3CCC4)n[nH]c2=S)cc1	TRPC6 inhibitor -5 | HEK293 MPD ctr inactive | HEK293 MPD ctr 2 inactive | TRPC4/MOR mod inactive | TRPC4 ctr inh 2 inactive | TRPC6 inh conf inactive
COc1cccc2sc(N(CCN(C)C)C(=O)/C=C/c3cccs3)nc12	TRPC6 inhibitor -6 | HEK293 MPD ctr inactive | HEK293 MPD ctr 2 inactive | TRPC4/MOR mod -9.5% | TRPC4 ctr inh 2 72% | TRPC6 inh conf 43% | TRPC6 act confirm inactive
Cc1ccc(S(=O)(=O)N2CCCN(S(=O)(=O)c3ccc4ccccc4c3)CC2)cc1	none
CCOc1ccc(NC(=S)N(CCCN2CCCC2)Cc2cccn2Cc2ccc(Cl)cc2)cc1	TRPC6 inhibitor -5.16 | HEK293 MPD ctr inactive | HEK293 MPD ctr 2 inactive | TRPC4/MOR mod inactive | TRPC4 ctr inh 2 53.0% | TRPC6 inh conf inactive | TRPC6 act confirm inactive
O=C(c1cc(F)c(F)cc1Cl)N1CCCc2ccccc21	none
Cc1cc(C)c(C(=O)CSc2nnc(C)c(=O)[nH]2)cc1C	none
O=C(NC1CCCCC1)C(c1ccc(F)cc1)N(CCN1CCOCC1)C(=O)c1ccc(-c2ccccc2)[nH]1 (stereo unspecified)	none
CC12CCC(=O)N1C(C(=O)Nc1cc(C(F)(F)F)ccc1N1CCOCC1)CS2 (stereo unspecified)	TRPC6 inhibitor -5.5 | HEK293 MPD ctr inactive | HEK293 MPD ctr 2 inactive | TRPC4/MOR mod inactive | TRPC4 ctr inh 2 inactive | TRPC6 inh conf inactive | TRPC6 act confirm inactive
CCCNC(=O)C1=C(C)C(=O)OC12CCC(C)CC2 (stereo unspecified)	none
O=C(CSc1ccc2c(c1)OCCO2)NCCc1ccc(Cl)cc1Cl	TRPC6 inhibitor -5.4 | HEK293 MPD ctr 350% | HEK293 MPD ctr 2 inactive | TRPC4/MOR mod 16% | TRPC4 ctr inh 2 inactive | TRPC6 inh conf inactive | TRPC6 act confirm inactive
CC(=O)NC1=NN(C(C)=O)C(c2sccc2C)S1 (stereo unspecified)	none
CN1CCN(Cc2ccc(Sc3ccc(Cl)cc3)c([N+](=O)[O-])c2)CC1	TRPC6 inhibitor -6.5 | HEK293 MPD ctr inactive | HEK293 MPD ctr 2 inactive | TRPC4/MOR mod -14% | TRPC4 ctr inh 2 52% | TRPC6 inh conf 44% | TRPC6 act confirm inactive
O=C1/C(=C/c2cccs2)CCC/C1=C\c1cccs1	none
CCc1ccc(C(=O)COC(=O)C2CCN(c3ccc(C(F)(F)F)cn3)CC2)cc1	none
O=C1c2ccccc2C(=O)c2c1cccc2N1CCCC1	none
O=[N+]([O-])c1ccc(SCCc2ccncc2)cc1	none
O=C(CSc1nc2c(sc3ccccc32)c(=O)n1CCCN1CCCC1)NCc1ccccc1	none
Nc1nc(Nc2ccc(Cl)cc2)nc2ccccc12	TRPC6 inhibitor -11.6 | HEK293 MPD ctr -163.0% | HEK293 MPD ctr 2 89.5% | TRPC4/MOR mod -36.5% | TRPC4 ctr inh 2 88.0% | TRPC6 inh conf 84.0% | TRPC6 act confirm inactive
O=C(Nc1ccc(S(=O)(=O)NC2=NCCCCC2)cc1)c1ccccc1Cl	none
Cc1ccc(C(=O)c2cc([N+](=O)[O-])ccc2N2CCOCC2)c(C)c1	TRPC6 inhibitor -5.4 | HEK293 MPD ctr inactive | HEK293 MPD ctr 2 inactive | TRPC4/MOR mod inactive | TRPC4 ctr inh 2 inactive | TRPC6 inh conf inactive | TRPC6 act confirm inactive
Cc1[nH]n(-c2ccccc2)c(=O)c1N=Nc1c(O)cc(S(=O)(=O)N(C)C)c2ccccc12	TRPC6 inhibitor -8.9 | HEK293 MPD ctr -135% | HEK293 MPD ctr 2 80% | TRPC4/MOR mod -34% | TRPC4 ctr inh 2 86% | TRPC6 inh conf 81% | TRPC6 act confirm inactive
CCN(CC)c1ccc(/C=C(/C#N)C(=O)NCc2ccccc2)o1	TRPC6 act 18.8 | HEK293 MPD ctr 590.5% | HEK293 MPD ctr 2 inactive | TRPC4/MOR mod 183.0% | TRPC4 ctr inh 2 inactive | TRPC6 inh conf inactive | TRPC6 act confirm 132.0%
COc1ccc(NC(=O)CCCCCN2C(=O)[C@@H]3Cc4ccccc4CN3C2=O)cc1Cl	TRPC6 inhibitor -7.4 | HEK293 MPD ctr inactive | HEK293 MPD ctr 2 inactive | TRPC4/MOR mod inactive | TRPC4 ctr inh 2 inactive | TRPC6 inh conf inactive | TRPC6 act confirm inactive
Cc1nnc2sc(SCC(=O)Nc3nccs3)nn2c1=O	none
COc1ccc(-c2cc(C(F)F)n3ncc(C(=O)Nc4cc(C)on4)c3n2)cc1	none
Cc1noc(C)c1CSCc1ccc(Cl)cc1	none

From PubChem BioAssay
